Values after ≈ are worked out from the molar mass of the structure shown. Active and inactive are the calls of the source. The rule behind the calls is not given here.
Experiments:
DU-145 = assay: Cytotoxicity against human DU145 cells assessed as inhibition of tumor growth incubated for 72 hrs by luminometry; format: functional, cell-based; details: DU-145, 72 h
How it was run: (§1)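 Cells seeded at 5000 per well in DMEM with 10% serum and left overnight. Compound added from DMSO dilutions (0.4% DMSO final) for 72 h. After 5 min at room temperature, ATPLite two-step lysis and substrate added, 5 min incubation, then luminescence read. Values are the mean of at least two experiments.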

Mus musculus [1] = assay: Toxicity in nude mouse xenografted with human NCI-N87 cells assessed as effect on body weight at 200 mg/kg, po qd for 22 days measured twice a week; format: organism-based; parameters: dose 200 mg/kg, route oral; details: in vivo, 528 h
How it was run: (§2)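 Female nude mice (Crl:NU-Fox1nu) implanted subcutaneously in the right flank with 5 million NCI-N87 cells. At median tumor volume of roughly >100 mm3, randomized to 5 cohorts of 10. Dosed orally once daily for 22 days with vehicle (40% w/w Captisol) or 50, 75, 125 or 200 mg/kg. Tumor size and body weight measured at least twice weekly.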

Heat shock protein HSP90 [2] = biological target: T1, Heat shock protein HSP90 (Homo sapiens, UniProt P07900+P08238); assay: Inhibition of human HSP90 in HCT116 cells assessed as induction of HSP70 incubated for 24 hrs by Western blot method; format: cell-based; details: HCT-116
How it was run: (§3)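 Cells exposed to a range of concentrations for 24 h. Lysates analyzed by Western blot with Her2-, Hsp70- and Akt-specific antibodies.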

[3] = AUC in Swiss nude mouse at 10 mg/kg, po by LC-ESI-MS/MS method; format: ADME, organism-based; parameters: dose 10 mg/kg, route oral; details: plasma
How it was run: (§4)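 Mice dosed by oral gavage, vehicle DMA/PEG300/EtOH/H2O (3/40/12/45, v/v/v/v). Blood drawn by cardiac puncture into EDTA plasma. Three or five animals per time point. Plasma precipitated with acetonitrile plus internal standard. Quantified by LC-ESI-MS/MS against a 10–10 000 ng/mL standard curve with QC samples. Noncompartmental analysis.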

LNCaP = assay: Cytotoxicity against human LNCAP cells assessed as inhibition of tumor growth incubated for 72 hrs by luminometry; format: functional, cell-based; how it was run: as §1
Heat shock protein HSP90 [4] = biological target: T1, Heat shock protein HSP90; assay: Inhibition of human HSP90 using BODIPY labelled geldanamycin as substrate by fluorescence polarization assay; format: protein assay
Mus musculus [5] = assay: Inhibition of HSP90 in human NCI-N87 cells xenografted nude mouse tumor assessed as induction of HSP70 mRNA expression at 50 to 200 mg/kg, po qd for 22 days; format: functional, organism-based
A549 = assay: Cytotoxicity against human A549 cells assessed as inhibition of tumor growth incubated for 72 hrs by luminometry; format: functional, cell-based; details: A549, 72 h; how it was run: as §1
NCI-N87 [6] = assay: Antitumor activity against human NCI-N87 cells xenografted in nude mouse assessed as tumor growth inhibition at 75 mg/kg, po qd for 22 days measured twice a week; format: functional; details: NCI-N87, 528 h, read-out: TGI; how it was run: as §2
Mus musculus [7] = assay: Inhibition of HSP90 in mouse liver assessed as induction of HSP70 mRNA expression at 100 mg/kg, po after 6 hrs relative to control; format: functional
Mus musculus [8] = assay: Hepatic clearance in Swiss nude mouse at 2.5 mg/kg, iv by LC-ESI-MS/MS method; format: ADME, organism-based, Liver; parameters: dose 2.5 mg/kg, route intravenous; details: in vivo
How it was run: (§5)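 Intravenous dose in mice, vehicle DMA/PEG300/EtOH/H2O 3/40/12/45. Sampling at 5, 15, 30, 60, 120, 240, 480 and 720 min, three or five animals per time point. Cardiac-puncture EDTA plasma. Acetonitrile protein precipitation with internal standard, then LC-ESI-MS/MS (10–10 000 ng/mL curve). Parameters by noncompartmental fit.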

[9] = Metabolic stability in human liver microsomes assessed as percent of residual drug in presence of NADPH incubated for 40 mins by LC-ESI-MS/MS method; format: ADME, Microsome; details: liver microsomes, read-out: Stability
How it was run: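 Test article incubated in duplicate with human liver microsomes (0.5 mg/mL protein) in 100 mM potassium phosphate pH 7.4. Started with 1 mM NADPH. Stopped with acetonitrile at 0, 10, 20 and 40 min. LC-MS/MS peak area at 40 min reported as percent of 0 min. No-NADPH control incubated for 40 min.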

[10] = Cmax in Swiss nude mouse at 10 mg/kg, po by LC-ESI-MS/MS method; format: ADME, organism-based; parameters: dose 10 mg/kg, route oral; details: in vivo; how it was run: as §4
NCI-N87 [11] = assay: Antitumor activity against human NCI-N87 cells xenografted in nude mouse assessed as tumor regression at 125 mg/kg, po qd for 22 days measured twice a week; details: 528 h
NCI-H69 = assay: Cytotoxicity against human NCI-H69 cells assessed as inhibition of tumor growth incubated for 72 hrs by luminometry; format: functional, cell-based; details: NCI-H69, 72 h; how it was run: as §1
Heat shock protein HSP90 [12] = biological target: T1, Heat shock protein HSP90; assay: Inhibition of human HSP90 in HCT116 cells assessed as degradation of Her2 incubated for 24 hrs by Western blot method; format: cell-based; how it was run: as §3
[13] = Lipophilicity, log P of the compound; format: physicochemical; details: octanol/water
NCI-N87 [14] = assay: Antitumor activity against human NCI-N87 cells xenografted in nude mouse assessed as tumor growth inhibition at 50 mg/kg, po qd for 22 days measured twice a week; format: functional; details: NCI-N87, 528 h, read-out: TGI; how it was run: as §2
Heat shock protein HSP90 [15] = biological target: T1, Heat shock protein HSP90; assay: Inhibition of human HSP90 in DU145 cells assessed as degradation of Her2 incubated for 24 hrs by Western blot method; format: cell-based; how it was run: as §3
HT-29 = assay: Cytotoxicity against human HT-29 cells assessed as inhibition of tumor growth incubated for 72 hrs by luminometry; format: functional, cell-based; details: HT-29, 72 h; how it was run: as §1
HCT-116 = assay: Cytotoxicity against human HCT116 cells assessed as inhibition of tumor growth incubated for 72 hrs by luminometry; format: functional, cell-based; details: HCT-116, 72 h; how it was run: as §1
NCI-N87 [16] = assay: Antitumor activity against human NCI-N87 cells xenografted in nude mouse assessed as tumor regression at 200 mg/kg, po qd for 22 days measured twice a week; details: 528 h
BT-474 = assay: Cytotoxicity against human BT474 cells assessed as inhibition of tumor growth incubated for 72 hrs by luminometry; format: functional, cell-based; details: BT-474, 72 h; how it was run: as §1
[17] = Tmax in Swiss nude mouse at 10 mg/kg, po by LC-ESI-MS/MS method; format: ADME, organism-based; parameters: dose 10 mg/kg, route oral; details: in vivo; how it was run: as §4
[18] = Solubility of compound in phosphate buffer at pH 7.4; format: physicochemical
Mus musculus [19] = assay: Toxicity in nude mouse xenografted with human NCI-N87 cells assessed as effect on body weight at 50 mg/kg, po qd for 22 days measured twice a week; format: organism-based; parameters: dose 50 mg/kg, route oral; details: in vivo, 528 h; how it was run: as §2
[20] = AUC in Swiss nude mouse at 100 mg/kg, po by LC-ESI-MS/MS method; format: ADME, organism-based; parameters: dose 100 mg/kg, route oral; details: plasma
How it was run: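 Single oral gavage in mice, vehicle 40% Captisol in phosphate buffer. EDTA plasma from cardiac puncture. Acetonitrile precipitation with internal standard, then LC-ESI-MS/MS quantitation against a 10–10 000 ng/mL standard curve. Cmax and AUC by noncompartmental analysis.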

Heat shock protein HSP90 [21] = biological target: T1, Heat shock protein HSP90; assay: Inhibition of human HSP90 in DU145 cells assessed as induction of HSP70 incubated for 24 hrs by Western blot method; format: cell-based; details: DU-145; how it was run: as §3
[22] = AUC in Swiss nude mouse at 2.5 mg/kg, iv by LC-ESI-MS/MS method; format: ADME, organism-based; parameters: dose 2.5 mg/kg, route intravenous; details: plasma; how it was run: as §5
Heat shock protein HSP90 [23] = biological target: T1, Heat shock protein HSP90; assay: Inhibition of human HSP90 in NCI-N87 cells assessed induction of HSP70 incubated for 24 hrs by Western blot method; format: cell-based; how it was run: as §3

Question: What does the source list for `C[C@H](O)C(=O)N1CCC(CCn2c(Sc3cc4c(cc3Br)OCO4)nc3c(N)ncnc32)CC1`?
Answer: IC50 (DU-145): 530 nM; Activity (Mus musculus [1]): Non-toxic; inhibition (Heat shock protein HSP90 [2]): Dose-dependent effect; AUC [3]: 3210 ng·h/mL; IC50 (LNCaP): 510 nM; IC50 (Heat shock protein HSP90 [4]): 140 nM; inhibition (Mus musculus [5]): Active; IC50 (A549): 770 nM; inhibition in vivo at 75 mg/kg (NCI-N87 [6]): 62%; fold change (FC) (Mus musculus [7]): 53; CLH (Mus musculus [8]): 19.78 mL/min/kg; remaining at 40 min [9]: 42%; Cmax [10]: 2800 ng/mL; tumor regression at 125 mg/kg (NCI-N87 [11]): 10%; IC50 (NCI-H69): 150 nM; inhibition (Heat shock protein HSP90 [12]; HCT-116): Dose-dependent effect; IC50 (Heat shock protein HSP90 [12]; hct-116): 100 nM; logP [13]: 3.32; inhibition in vivo at 50 mg/kg (NCI-N87 [14]): 37%; inhibition (Heat shock protein HSP90 [15]; DU-145): Dose-dependent effect; IC50 (Heat shock protein HSP90 [15]; du-145): 100 nM; IC50 (HT-29): 420 nM; IC50 (HCT-116): 540 nM; tumor regression at 200 mg/kg (NCI-N87 [16]): 48%; IC50 (BT-474): 550 nM; Tmax [17]: 15 min; solubility [18]: 20 µM (≈ 11 µg/mL); Activity (Mus musculus [19]): Non-toxic; AUC [20]: 81800 ng·h/mL; inhibition (Heat shock protein HSP90 [21]): Dose-dependent effect; AUC [22]: 2110 ng·h/mL; inhibition (Heat shock protein HSP90 [23]): Dose-dependent effect
